# Reference: ChEMBL document CHEMBL2176900, “Design and synthesis of a novel series of bicyclic heterocycles as potent γ-secretase modulators” (J Med Chem, 2012)
# Legend:
# [1] = Drug uptake in Sprague-Dawley rat brain at 10 mg/kg, po at 7 hrs by LC-MS/MS analysis; format: ADME, organism-based; set-up: dose 10 mg/kg, route oral; conditions: read-out: Drug uptake
# Outline: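 Overnight-fasted male Sprague–Dawley rats (180–220 g) were dosed 10 mg/kg by gastric intubation of a 5 mg/mL suspension in 0.5% methocellulose. Rats were anesthetized with isoflurane, CSF was taken from the cisterna magna, then they were decapitated. Brain compound levels were measured as in the mouse assay. n = 5.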
# Canis familiaris = experiment: Antialzheimer activity in beagle dog assessed as amyloid beta 40 level in cerebrospinal fluid at 20 mg/kg, po at 24 hrs by ELISA relative to control
# [2] = Lipophilicity, log P of the compound; format: physicochemical; conditions: octanol/water
# hERG (KCNH2) = hERG (KCNH2) (Homo sapiens, UniProt Q12809); experiment: Inhibition of human ERG at 3 uM by patch clamp assay
# Outline: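 Potassium membrane current was recorded with an automated patch-clamp system at 3 μM, with a vehicle control.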
# [3] = Fraction unbound in dog plasma; format: ADME, cell-free, Canis lupus familiaris
# [4] = Plasma concentration in beagle dog at 20 mg/kg, po at 24 hrs; format: ADME, organism-based, Canis lupus familiaris; set-up: dose 20 mg/kg, route oral
# Rattus norvegicus = experiment: Antialzheimer activity in Sprague-Dawley rat assessed as amyloid beta 40 level in brain at 10 mg/kg, po at 7 hrs by ELISA relative to control; format: functional
# Outline: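 Male Sprague-Dawley rats (180-220 g), fasted overnight, were given 10 mg/kg by gastric intubation as a 5 mg/mL suspension in 0.5% methocellulose. At 2, 4, 7 and 25 h, 50 μL CSF was taken from the cisterna magna under isoflurane, then brain was collected. Aβ37/38/40/42 were measured by MesoScale Discovery sandwich immunoassays. Results are mean % change versus T = 0 h, n = 5.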
# [5] = Fraction unbound in rat plasma; format: ADME, cell-free
# Mus musculus = experiment: Antialzheimer activity in po dosed CD1 mouse assessed as amyloid beta 42 level in brain at 4,8 and 24 hrs by ELISA; format: functional, organism-based
# Outline: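 Overnight-fasted male CD1 SPF mice got one oral dose (10 or 30 mg/kg) formulated in 20% Captisol in water. Right brain hemisphere was homogenized in 0.4% DEA/50 mM NaCl with protease inhibitors and spun at 221300g. Supernatant was neutralized with Tris-HCl pH 6.8. Aβ42 was measured by ELISA (C-terminal JRF/cAβ42/26 capture, fluorogenic peroxidase read ex 320/em 420 nm). Values are mean % change vs T = 0 h, n = 4.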
# [6] = Drug uptake in CD1 mouse brain at 10 mg/kg, po at 8 hrs by LC-MS/MS analysis; format: ADME, organism-based; set-up: dose 10 mg/kg, route oral; conditions: read-out: Drug uptake
# Outline: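 Overnight-fasted male CD1 mice received one oral dose (10 or 30 mg/kg) in 20% Captisol. After sacrifice, the left brain hemisphere was stored at −18 °C. Compound level was quantified by a qualified LC-MS/MS method, alongside EDTA plasma spun at 1900g, 4 °C. n = 4 per time point.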
# [7] = Fraction unbound in mouse plasma; format: ADME, cell-free
# hERG (KCNH2), sequence (Q12809 whole entry): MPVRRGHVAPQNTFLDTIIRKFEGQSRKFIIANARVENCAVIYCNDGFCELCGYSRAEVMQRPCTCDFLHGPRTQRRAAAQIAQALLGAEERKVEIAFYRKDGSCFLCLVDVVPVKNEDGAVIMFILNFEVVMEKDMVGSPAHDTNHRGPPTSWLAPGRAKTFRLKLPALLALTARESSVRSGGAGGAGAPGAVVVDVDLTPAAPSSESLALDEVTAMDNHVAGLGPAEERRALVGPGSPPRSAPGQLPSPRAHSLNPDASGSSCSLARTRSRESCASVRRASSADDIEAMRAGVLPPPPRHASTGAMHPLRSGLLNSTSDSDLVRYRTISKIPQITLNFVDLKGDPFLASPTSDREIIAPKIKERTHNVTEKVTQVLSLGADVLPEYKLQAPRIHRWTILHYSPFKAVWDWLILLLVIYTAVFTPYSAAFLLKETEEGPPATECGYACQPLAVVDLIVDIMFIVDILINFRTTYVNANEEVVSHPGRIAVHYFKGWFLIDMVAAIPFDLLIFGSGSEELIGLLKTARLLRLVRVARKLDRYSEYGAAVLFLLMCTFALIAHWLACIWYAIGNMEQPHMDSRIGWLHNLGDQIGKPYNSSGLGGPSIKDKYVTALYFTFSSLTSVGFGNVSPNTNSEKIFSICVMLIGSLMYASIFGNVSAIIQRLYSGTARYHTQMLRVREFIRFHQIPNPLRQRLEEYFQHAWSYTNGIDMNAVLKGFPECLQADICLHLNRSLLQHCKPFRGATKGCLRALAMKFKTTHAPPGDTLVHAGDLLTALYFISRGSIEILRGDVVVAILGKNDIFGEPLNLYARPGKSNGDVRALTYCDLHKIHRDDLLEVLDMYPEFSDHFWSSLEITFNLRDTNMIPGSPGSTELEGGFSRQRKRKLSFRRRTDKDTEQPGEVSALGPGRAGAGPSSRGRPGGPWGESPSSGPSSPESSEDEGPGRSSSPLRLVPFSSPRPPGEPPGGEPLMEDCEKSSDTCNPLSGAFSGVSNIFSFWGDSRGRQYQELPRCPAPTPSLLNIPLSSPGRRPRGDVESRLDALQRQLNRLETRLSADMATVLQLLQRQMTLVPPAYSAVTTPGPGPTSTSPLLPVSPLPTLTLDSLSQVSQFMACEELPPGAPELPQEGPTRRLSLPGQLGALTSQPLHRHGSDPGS
compound,measurement,setting,value
COc1nc(Nc2cccc3c2nc(-c2ccc(F)cc2)n3C)ccc1-n1cnc(C)c1,concentration at 7 h,[1],2000 nM
same,Activity,Canis familiaris,113%
same,logP,[2],5.25
same,inhibition at 3 µM,hERG (KCNH2),30%
same,fraction unbound,[3],0.0003
same,concentration at 24 h,[4],40 nM
same,Activity,Rattus norvegicus,66%
same,fraction unbound,[5],0.0004
same,Activity,Mus musculus,Dose-dependent effect
same,concentration at 8 h,[6],1900 nM
same,fraction unbound,[7],0.0004
